Results: ChEMBL document CHEMBL1149490, “SAR of biphenyl carboxamide ligands of the human melanin-concentrating hormone receptor 1 (MCH R1): discovery of antagonist SB-568849” (Bioorg Med Chem Lett, 2006)
In brackets after ≈: the same amount, converted by molar mass. Activity calls are given as the source filed them. No cut-off for these calls is given here.

Target: Melanin-concentrating hormone receptor (Homo sapiens) (UniProt Q969V1+Q99705)
Sequence (Q969V1 whole entry, looked up): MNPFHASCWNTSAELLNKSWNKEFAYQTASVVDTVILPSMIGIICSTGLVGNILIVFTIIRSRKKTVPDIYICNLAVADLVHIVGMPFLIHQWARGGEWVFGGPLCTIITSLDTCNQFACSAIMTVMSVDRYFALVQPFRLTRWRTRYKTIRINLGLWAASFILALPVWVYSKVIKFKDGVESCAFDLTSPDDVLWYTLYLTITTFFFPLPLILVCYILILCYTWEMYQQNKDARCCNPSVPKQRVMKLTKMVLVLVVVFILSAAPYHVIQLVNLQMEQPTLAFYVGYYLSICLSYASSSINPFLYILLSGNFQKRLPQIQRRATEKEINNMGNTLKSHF
Sequence (Q99705 whole entry, looked up): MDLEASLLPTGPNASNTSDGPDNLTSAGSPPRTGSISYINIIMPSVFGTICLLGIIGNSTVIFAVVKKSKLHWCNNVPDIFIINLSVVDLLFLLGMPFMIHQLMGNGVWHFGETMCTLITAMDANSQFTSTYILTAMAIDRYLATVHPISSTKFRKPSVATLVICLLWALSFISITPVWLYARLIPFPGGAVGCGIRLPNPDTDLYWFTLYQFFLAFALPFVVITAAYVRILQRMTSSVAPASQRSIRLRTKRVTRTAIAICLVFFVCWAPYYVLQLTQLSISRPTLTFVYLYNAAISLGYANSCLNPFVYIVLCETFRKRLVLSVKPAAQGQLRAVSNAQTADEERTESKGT
Experiment: Antagonizing effect on MCH-stimulated CRF release in rat hypothalamus
Type: functional, tissue-based
Settings: target entry is the homologue from another species
In the case of CCN(CC)CCOc1ccc(N(C)C(=O)c2ccc(-c3ccc(C(F)(F)F)cc3)cc2)cc1OC, the Activity is reported as “Active”.

Target: T1, Melanin-concentrating hormone receptor 1 (Homo sapiens, UniProt Q99705)
T1 sequence (Q99705 whole entry): as the sequence (Q99705 whole entry, looked up) above
Experiment: Displacement of radiolabeled iodo-MCH from human MCHR1 expressed in HEK293 cells
Type: cell-based
Settings: not given
In the case of COc1cc(NC(=O)c2ccc(-c3ccccc3)cc2)ccc1OCCN1CCCC1, the Ki is reported as 31.6 nM.
With COc1cc(NC(=O)c2ccc(-c3ccccc3)cc2)ccc1OCCN(C)C the Ki was 50.1 nM.
COc1cc(NC(=O)c2cccc(Cc3ccccc3)c2)ccc1OCCN(C(C)C)C(C)C gave a Ki of 158 nM.
Molecule CC(C)N(CCOc1ccc(NC(=O)c2ccc(-c3ccccc3)cc2)cc1)C(C)C has a Ki of 63.1 nM.
Molecule COc1cc(N(C)C(=O)c2ccc(-c3ccccc3)cc2)ccc1OCCN(C(C)C)C(C)C has a Ki of 15.8 nM.
CCN(CC)CCOc1ccc(N(C)C(=O)c2ccc(-c3ccccc3)cc2)cc1OC gave a Ki of 20 nM.
COc1cc(NC(=O)c2ccc(-c3cccc(C(F)(F)F)c3)cc2)ccc1OCCN(C(C)C)C(C)C showed a Ki of 251 nM.
COc1cc(NC(=O)c2cccc(-c3ccccc3)c2)ccc1OCCN(C(C)C)C(C)C showed a Ki of 5010 nM.
Work on COc1cc(NC(=O)c2cccc(C(=O)c3ccccc3)c2)ccc1OCCN(C(C)C)C(C)C yielded a Ki greater than 10000 nM.
With CCN(CC)CCOc1ccc(NC(=O)c2ccc(-c3ccccc3)cc2)cc1C(C)O (stereo not given) the Ki was 251 nM.
For COc1cc(NC(=O)c2ccc(-c3ccccc3)c(C)c2)ccc1OCCN(C(C)C)C(C)C, the Ki was 158 nM.
For CCN(CC)CCOc1ccc(N(CC)C(=O)c2ccc(-c3ccccc3)cc2)cc1OC, the Ki was 251 nM.
CC(C)N(CCOc1ccc(NC(=O)c2ccc(-c3ccccc3)cc2)cc1F)C(C)C showed a Ki of 398 nM.
In the case of COc1cc(NS(=O)(=O)c2ccc(-c3ccccc3)cc2)ccc1OCCN1CCCC1, the Ki is reported as greater than 10000 nM.
In the case of COc1cc(N(C)S(=O)(=O)c2ccc(-c3ccccc3)cc2)ccc1OCCN(C(C)C)C(C)C, the Ki is reported as greater than 10000 nM.
Molecule COc1cc(NC(=O)c2ccc(Oc3ccccc3)cc2)ccc1OCCN(C(C)C)C(C)C has a Ki of 200 nM.
COc1cc(NC(=O)c2ccc(C3CCCCC3)cc2)ccc1OCCN(C(C)C)C(C)C gave a Ki of 25.1 nM.
In the case of COc1cc(N(C)C(=O)c2ccc(Cc3ccccc3)cc2)ccc1OCCN(C(C)C)C(C)C, the Ki is reported as 79.4 nM.
COc1cc(NC(=O)c2ccc(-c3ccccc3C)cc2)ccc1OCCN(C(C)C)C(C)C showed a Ki of 39.8 nM.
In the case of COc1cc(NC(=O)c2ccc(-c3ccccc3)cc2)ccc1OCCN1CCCCC1, the Ki is reported as 39.8 nM.
Work on COc1cc(N(C)C(=O)c2cccc(Oc3ccccc3)c2)ccc1OCCN(C(C)C)C(C)C yielded a Ki of 398 nM.
For CCc1cc(NC(=O)c2ccc(-c3ccccc3)cc2)ccc1OCCN(CC)CC, the Ki was 50.1 nM.
Molecule COc1cc(NC(=O)c2ccc(-c3ccccc3)cc2)ccc1OCCN(C)Cc1ccccc1 has a Ki of 50.1 nM.
COc1cc(N(C)C(=O)c2ccc(-c3ccccc3)cc2)ccc1OCCN1CCCC1 showed a Ki of 20 nM.
COc1cc(NC(=O)c2ccccc2)ccc1OCCN(C(C)C)C(C)C showed a Ki greater than 10000 nM.
For CCN(CC)CCOc1ccc(N(C)C(=O)c2ccc(-c3ccc(C(F)(F)F)cc3)cc2)cc1OC, the Ki was 20 nM.
CCN(CC)CCOc1ccc(NC(=O)c2ccc(-c3ccccc3)cc2)cc1OC showed a Ki of 31.6 nM.
With COc1cc(NC(=O)c2cccc(Oc3ccccc3)c2)ccc1OCCN(C(C)C)C(C)C the Ki was 79.4 nM.
COc1cc(N(C)C(=O)c2ccc(C3CCCCC3)cc2)ccc1OCCN(C(C)C)C(C)C showed a Ki of 100 nM.
Work on COc1cc(NC(=O)c2ccc(Br)cc2)ccc1OCCN(C(C)C)C(C)C yielded a Ki greater than 6310 nM.
With COc1cc(NC(=O)c2ccc(-c3ccccc3)cc2)ccc1OCCN(C(C)C)C(C)C the Ki was 31.6 nM.
With Cc1cc(NC(=O)c2ccc(-c3ccccc3)cc2)ccc1OCCN(C(C)C)C(C)C the Ki was 63.1 nM.
CCN(CC)CCOc1ccc(NC(=O)c2ccc(-c3ccccc3)cc2)cc1C(C)=O gave a Ki of 31.6 nM.
In the case of COc1cc(NC(=O)c2ccc(-c3ccc(C(F)(F)F)cc3)cc2)ccc1OCCN(C(C)C)C(C)C, the Ki is reported as 79.4 nM.
For Cc1cc(OCCN(C(C)C)C(C)C)ccc1NC(=O)c1ccc(-c2ccccc2)cc1, the Ki was 25.1 nM.
With COc1cc(NC(=O)c2ccc(C(C)(C)C)cc2)ccc1OCCN(C(C)C)C(C)C the Ki was greater than 10000 nM.
COc1cc(NC(=O)c2ccc(-c3ccccc3)cc2C)ccc1OCCN(C(C)C)C(C)C showed a Ki of 126 nM.

Test system: not listed separately
Experiment: Solubility of the compound
Type: physicochemical
Settings: not given
With COc1cc(NC(=O)c2ccc(-c3ccccc3)cc2)ccc1OCCN(C(C)C)C(C)C the solubility was 4 µg/mL (≈ 8.96 µM).

Target: T1, Melanin-concentrating hormone receptor 1
Experiment: Antagonist activity at human MCHR1 expressed in HEK293 cells assessed as inhibition of MCH-stimulated calcium mobilization
Type: functional, cell-based
Settings: not given
Method in brief: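 Stably transfected HEK293 cells re-seeded on poly-D-lysine and grown 24 h, loaded with fluorescent indicator in assay buffer plus probenecid, washed, then exposed to compound for 30 min. FLIPR readings taken before and after an EC80 concentration of MCH. Apparent pKb fitted to the MCH response with a 4-parameter logistic equation.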
COc1cc(NC(=O)c2ccc(-c3ccccc3)cc2)ccc1OCCN(C(C)C)C(C)C gave a pKb of 7.5.

Test system: not listed separately
Experiment: Ratio of drug level in brain against blood in rat 0.3 mg/kg/hr, iv
Type: ADME, organism-based
Design: route intravenous
Settings: read-out: BBR
Method in brief: (§1)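 Rats given compound dissolved in 2% (v/v) DMSO in 5% (w/v) aqueous dextrose by constant iv infusion over 12 h, target 0.3 mg free base/kg/h, for steady-state brain:blood measurement. Blood clearance is the initial elimination rate from blood per unit body mass after this iv dosing.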
Molecule CCN(CC)CCOc1ccc(N(C)C(=O)c2ccc(-c3ccccc3)cc2)cc1OC has a Kp of 0.1.
With COc1cc(N(C)C(=O)c2ccc(-c3ccccc3)cc2)ccc1OCCN1CCCC1 the Kp was 0.1.
CCN(CC)CCOc1ccc(N(C)C(=O)c2ccc(-c3ccc(C(F)(F)F)cc3)cc2)cc1OC showed a Kp of 1.
COc1cc(NC(=O)c2ccc(-c3ccccc3)cc2)ccc1OCCN(C(C)C)C(C)C gave a Kp of 2.7.

Target: T2, 5-hydroxytryptamine receptor 2C (Homo sapiens, UniProt P28335)
T2 sequence (P28335 whole entry): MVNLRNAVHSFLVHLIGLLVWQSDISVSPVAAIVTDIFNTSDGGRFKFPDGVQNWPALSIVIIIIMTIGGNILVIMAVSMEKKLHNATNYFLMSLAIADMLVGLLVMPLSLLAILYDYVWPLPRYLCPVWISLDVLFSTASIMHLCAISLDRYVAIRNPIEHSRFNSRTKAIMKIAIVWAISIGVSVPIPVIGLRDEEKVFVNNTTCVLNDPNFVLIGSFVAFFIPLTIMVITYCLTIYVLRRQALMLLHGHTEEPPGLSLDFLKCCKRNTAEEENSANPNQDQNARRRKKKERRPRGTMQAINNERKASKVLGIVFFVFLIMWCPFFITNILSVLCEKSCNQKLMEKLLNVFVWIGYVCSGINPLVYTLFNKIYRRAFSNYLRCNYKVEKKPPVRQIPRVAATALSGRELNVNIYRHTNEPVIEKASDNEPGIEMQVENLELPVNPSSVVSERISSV
Experiment: Binding affinity to 5HT2C receptor
Settings: not given
With COc1cc(NC(=O)c2ccc(-c3ccccc3)cc2)ccc1OCCN(C(C)C)C(C)C the Ki was 158 nM.

Test system: not listed separately
Experiment: Oral bioavailability in Sprague-Dawley rat
Type: ADME, organism-based
Settings: in vivo
Method in brief: (§2)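 Cannulated Sprague-Dawley rats (n ≥ 3), crossover over two study days: iv infusion of buffered compound at 10 mL/kg/h, target 1.0 mg pfb/kg, blood sampled up to 24 h. After ≥2 days recovery, oral gavage of a suspension in aq methylcellulose (1.5 mg pfb/mL, 2 mL/kg), target 3 mg pfb/kg, blood sampled pre-dose and up to 27 h.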
CCN(CC)CCOc1ccc(N(C)C(=O)c2ccc(-c3ccc(C(F)(F)F)cc3)cc2)cc1OC showed a bioavailability of 30%.

Test system: not listed separately
Experiment: AUC in Sprague-Dawley rat
Type: ADME, organism-based
Settings: plasma
Method in brief: as §2
CCN(CC)CCOc1ccc(N(C)C(=O)c2ccc(-c3ccc(C(F)(F)F)cc3)cc2)cc1OC gave an AUC of 2.37 µM·h.

Test system: not listed separately
Experiment: Solubility in water
Type: physicochemical
Settings: not given
In the case of COc1cc(N(C)C(=O)c2ccc(-c3ccccc3)cc2)ccc1OCCN(C(C)C)C(C)C, the solubility is reported as greater than 500 µg/mL.

Test system: Liver microsomes
Experiment: Intrinsic clearance in rat liver microsome
Type: ADME
Settings: not given
Method in brief: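 Rat liver microsomes at 0.5 mg/mL protein, starting compound 0.5 µM. Compound loss followed as a concentration-time profile. First-order rate constant K taken from the profile; CLi = K·V, scaled and given in mL/min/g liver.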
For COc1cc(NC(=O)c2ccc(-c3ccccc3)cc2)ccc1OCCN1CCCC1, the CL was 2 mL/min/g.
Work on COc1cc(N(C)C(=O)c2ccc(-c3ccccc3)cc2)ccc1OCCN(C(C)C)C(C)C yielded a CL of 19 mL/min/g.
For CCN(CC)CCOc1ccc(N(C)C(=O)c2ccc(-c3ccccc3)cc2)cc1OC, the CL was 5 mL/min/g.
Molecule COc1cc(N(C)C(=O)c2ccc(-c3ccccc3)cc2)ccc1OCCN1CCCC1 has a CL of 2 mL/min/g.
With CCN(CC)CCOc1ccc(N(C)C(=O)c2ccc(-c3ccc(C(F)(F)F)cc3)cc2)cc1OC the CL was 4 mL/min/g.
In the case of CCN(CC)CCOc1ccc(NC(=O)c2ccc(-c3ccccc3)cc2)cc1OC, the CL is reported as 4 mL/min/g.
COc1cc(NC(=O)c2ccc(-c3ccccc3)cc2)ccc1OCCN(C(C)C)C(C)C gave a CL of 9 mL/min/g.

Test system: not listed separately
Experiment: Solubility in artificial cerebrospinal fluid
Type: physicochemical
Settings: not given
With COc1cc(N(C)C(=O)c2ccc(-c3ccccc3)cc2)ccc1OCCN(C(C)C)C(C)C the solubility was greater than 500 µg/mL.

Test system: not listed separately
Experiment: Clearance in rat at 0.3 mg/kg/hr, iv
Type: ADME, organism-based
Design: route intravenous
Settings: in vivo
Method in brief: as §1
CCN(CC)CCOc1ccc(N(C)C(=O)c2ccc(-c3ccccc3)cc2)cc1OC showed a clearance of 51 mL/min/kg.
COc1cc(N(C)C(=O)c2ccc(-c3ccccc3)cc2)ccc1OCCN1CCCC1 showed a clearance of 57 mL/min/kg.
Work on CCN(CC)CCOc1ccc(N(C)C(=O)c2ccc(-c3ccc(C(F)(F)F)cc3)cc2)cc1OC yielded a clearance of 16 mL/min/kg.
Work on COc1cc(NC(=O)c2ccc(-c3ccccc3)cc2)ccc1OCCN(C(C)C)C(C)C yielded a clearance of 67 mL/min/kg.
